The EternaBench riboswitch data

Test system: MS2 coat protein
Experiment: apparent Kd, MS2 coat protein; higher = weaker binding; RNA-MaP array; FMN 200 µM where present
Summary of the method: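 In 100 mM Tris-HCl pH 7.5, 80 mM KCl, 4 mM MgCl2, BSA, DTT, yeast tRNA and Tween-20, SNAP-549-labelled MS2 coat protein was titrated from 0.7 or 1.5 nM, doubling to 3 µM, over designs transcribed by stalled E. coli RNA polymerase on Illumina sequencing-chip clusters. This was done first without ligand, then with ligand held constant. After green signal was normalised to red-channel RNA signal and control-cluster median Fmax, the apparent Kd was taken as the median of filtered per-cluster binding-curve fits.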

[1] = designed as: ON switch for flavin mononucleotide, no ligand
[2] = ligand present: flavin mononucleotide, designed as: ON switch for flavin mononucleotide
[3] = designed as: OFF switch for flavin mononucleotide, no ligand
[4] = ligand present: flavin mononucleotide, designed as: OFF switch for flavin mononucleotide

Row | Sequence | apparent Kd [1] [nM] | apparent Kd [2] [nM] | apparent Kd [3] [nM] | apparent Kd [4] [nM]
1 | AUCGGCUGGCAGAAGGGCUAUGUGAUCCGGUUUUACAUGAGGAUCACCCAUGUAGCCUCGCGCUAGCAGGAUAUGCAACGGCUG | 175 | 40.4 | – | –
2 | GCGUCAGAAUUAAUUGUGACAUACAGAAGGCAAAAUUAAGGAUAAGACAUGAGGAUCACCCAUGUUGAGGAUAUGUAGUGACGC | – | – | 8.7 | 7.57
3 | AGCUAGGCAGGAUAUACGUAAAUGUCGAAAGACGUAUUGGGACAUGAGGAUCACCCAUGUAGAAGGGUCUAGCA | – | – | 37.6 | 123
4 | GGGUACAUCGGAGGAUAUCAUGUAAAUACAUGAGGAUCACCCAUGUCGAUGGAGACAUCGGAUAUUGAGAAGGCCGAUGUACCG | 18.7 | 5.46 | – | –
5 | CUCAUGUAAGGAUAUCUACGCGCUAAGGUGCGUCUAUCACAAGAGAAGGUACAUGAGGAUCACCCAUGUAAAGA | – | – | 103 | 127
6 | GUCAGCACGUGAGGAUAUACAACACUGCUUCGGCAGUGUAUUAAGAUCACAUGAGGAUCACCCAUGUAGAAGGCACGAGCUGAU | – | – | 13.6 | 268
7 | GUAAAUCAUGUAGGAUAUGCAUGGCGAAGCUACGCAGAAGGACAUGAGGAUCACCCAUGUCUGUCCGUCUGCGAACAGACGGAC | – | – | 23.4 | 174
8 | AGCUAGUACCGAGGAUAUACAUACAUGAGGAUCACCCAUGUAUACAUGAAUUAAUGAGACUACAUGUAGAAGGCGGUACUAGCA | 69.1 | 16 | – | –
9 | GCUGUCGCAUGAGGAUAUGGUCAGCUUUGCUGACCAGAAGGCAUGUCAAUAGACAUGAGGAUCACCCAUGUAGUUUGGGCGGCU | 985 | 99.2 | – | –
10 | UGGAUGGUAUGAGGAUAUGCGCGCGAAACGCGCGCAGAAGGCGUGUCAAUAGACAUGAGGAUCACCCAUGUAUUAUCCAUCCAA | 130 | 12.3 | – | –
11 | UUGGUACAAGGAUAUACAUGAGGAUCACCCAUGUUUGGCAUCGCGCGUAUCUCUUCAGGUAGAAGGUGUGUUGA | – | – | 22.3 | 26.5
12 | GGCUACGUUUCGUAGCAGUGUCAUCGAGAAGGCCCUGACAUGAGGAUCACCCAUGUUGUUACAUGGGAGGAUAUCGAUGAUACA | 12.5 | 4.96 | – | –
13 | AAAGACAGAGGAUAUACAUGAGGAUCACCCAUGUGGCGAAAAAAAAUCCAUUUGGCAUGUAGAAGGCUGUAUGA | – | – | 144 | 128
14 | ACACGGAAGUCAGGAUAUGUAUCAGCACGAUUGUUACAUGAGGAUCACCCAUGUUUCACGGGCCAACAGAAGGGACAGGGUGGC | 23.6 | 7.82 | – | –
15 | UGAUAACAUGUAGGAUAUGCAGCAUUGACCACUGCAGAAGGACAUGAGGAUCACCCAUGUAGUUGUACUAUGGGAUCACGCAAU | – | – | 419 | 194
16 | UUAAUUUGGUGAUAUUAUGACAUUAGAAGGCUGUACAUGUUGAUACAUGAGGAUCACCCAUGUAUAGAGGAUAUAGACAAUUUU | – | – | 48 | 105
17 | CUUUUGUGAGGAUAUUAGUAGUAAAUAAUUAAAAUUACUACUGAGAAGGCACAUGAGGAUCACCCAUGUUCCUC | – | – | 33.2 | 344
18 | UUUUUACGAGGAUAUCGUUUUUUUCACAUGAGGAUCACCCAUGUUGUUUAUGUUGCGUUGCGAGAAGGCGUUUGUU | – | – | 27.4 | 22.8
19 | GAAUAUUGGAUAAACAUGAGGAUCACCCAUGUAACUAGACAUGAGGAUAUGGAUUCUAAUUGGAUCCAGAAGGUAUCAAUAUUC | 199 | 227 | – | –
20 | GCACAUGGCAUAGGAUAUAGUUCUAUUGUUUAAAUAGGUAGUUGGACUUAACUAGAAGGAUGUUACAUGAGGAUCACCCAUGUU | 11.2 | 11.3 | – | –
21 | AUCUUGCGAGGAUAUACUUACUUUUUUUCAUUUGGUUGCGAACAUGAGGAUCACCCAUGUAGAAGGUGCAUAAC | – | – | 27.6 | 23.6
22 | CUAGCAUACCGAGGAUAUUCAUAUAAUAAAUAAACAUGAGGAUCACCCAUGUGGCGAAAGCCUAGGGAGAAGGCGGAAUGCUAC | 162 | 27 | – | –
23 | AUGCUUUAUGUAGGAUAUGCAUACGGUACGUAUGCAGAAGGACAUGAGGAUCACCCAUGUAAAUUAUUAUUACAUAUCAUACAU | – | – | – | 44
24 | UUUGGGUGGCUGGAGGAUAUUCUAGUGGUUACAUGAGGAUCACCCAUGUGUCGCGCGGUACGCGAGGAGAAGGCUGGCGGCCGUU | 135 | 35.1 | – | –

Row | Sequence | apparent Kd [1] [nM] | apparent Kd [2] [nM] | apparent Kd [3] [nM] | apparent Kd [4] [nM]
25 | AGAGAUGACGAAGGAUAUGGAUACAUGAGGAUCACCCAUGUUUAUUUAGUGAUUUUGUAUGAAUACCAGAAGGUCGAAUAAAAG | – | – | 125 | 342
26 | AAUUAGGUCACAGGAUAUACUACUUCCAAUGCUGUAGAAGGGUGACACAUUCUUUGCUGACAUGAGGAUCACCCAUGUAACCAC | 231 | 41 | – | –
27 | GUAGAGUAGUGAGGAUAUACGAGCUCGAUAGAGCGGCGAUCCAUUAAUACAUGAGGAUCACCCAUGUAGAAGGCACUUCUCUAC | – | – | 5.83 | 72
28 | AAGCUGCGCCAGAAGGGACCGACAUGAGGAUCACCCAUGUCCACAAGAGUCAGGAUAUGGCGUGGAGGCUCGUUUAUGUCCAAG | 13.1 | 5.44 | – | –
29 | GGGAAACAUGAGGAUCACCCAUGUGAGGAUAUCGAAAAAAAAAAAAAAAAAAAAAAAACGAGAAGGCACACCGG | – | – | 71 | 110
30 | AGAUAACACCAGAAGGACAUGAGGAUCACCCAUGUAGGAUAUGGGCAUCACUCGAGAAAGAAACGACCAAAAGGACACGUGGUC | 177 | 13.4 | – | –
31 | UAGGUGUGAGGAUAUGGUAAAGAUAAAAUGAUGAAAGAACUCCAGAAGGCACAUGAGGAUCACCCAUGUAGAUG | – | – | 29.2 | 54.9
32 | ACCGGAGCAGGAUAUACAUGAGGAUCACCCAUGUGAGCCACACAGCUACUAUAUGCAAGUAGAAGGGCUCGGGU | – | – | 74.2 | 120
33 | UUAUAUAAGGUGUAGCUAGACAUGCAAGAAGGGUGAAGAACAUGAGGAUCACCCAUGUAGACGGUACAGGAUAUUGAUUGACGA | 340 | 166 | – | –
34 | GGUACCAUCGCAGGAUAUGCUUUCCUUUGGGAAGCAGAAGGGUGUAACAUGAGGAUCACCCAUGUGGUGCCAGGGCGUGAGCCU | 862 | 48.7 | – | –
35 | AAACAUGUCCGAGGAUAUCUGGAAACAUUUUCAAGAGAAGGCGGACAUGAGGAUCACCCAUGUCUCACCUCAUCAAAUCCAAGU | – | – | 8.24 | 30.2
36 | CUUCUGUCAGGAUAUGCGAAUCGGCACUGGGUCAGUGGCGAGCAGAAGGGACAUGAGGAUCACCCAUGUAAAGU | – | – | 32.8 | 131
37 | GCAUGACAAAGUCAUGCAUAACGAACAUGAGGAUCACCCAUGUAGGAUAUGCUACUCAAAGAGUAGCAGAAGGACAUGUGCCUU | – | – | 34.2 | 263
38 | GACUAGGCAGGAUAUACAUGAGGAUCACCCAUGUGUCUGCGUUGGGCACGUGAACACCGUAGAAGGGCCUUGAC | – | – | 15.8 | 35
39 | CAUGUCCUCACAGGAUAUGCUGGACUUUGUCCAGCAGAAGGGUGAACAUGAGGAUCACCCAUGUAGUGGACAUGUAUAUUUAAU | 543 | 276 | – | –
40 | UAACCUCGCGUCAGGAUAUGCGAGGACUGUGACGUGCAGAAGGGACAUGAGGAUCACCCAUGUGAAAGAAUUAA | – | – | 25.2 | 25.4
41 | UCGGCGCGAGGAUAUACGUUUGCUCUUUUUCGUUUUUGUGUACAUGAGGAUCACCCAUGUAGAAGGCGCGCCGC | – | – | 17.9 | 63.7
42 | UUAAUCUGAACAUGAGGAUCACCCAUGUAUCUUACCUUAGGACAGGAUAUAGAUGUUAAGAAUUACUAGAAGGGUCAGUAUAUU | 42.5 | 35.9 | – | –
43 | CCGGAAAUACAGGAUAUCGUAUCGGAUACGAUACGAGAAGGGUAUACAUGAGGAUCACCCAUGUGUCCUACCGG | – | – | 25.1 | 32
44 | AUCUUUAAGGUAGGAUAUAGUAUGAUGGUUUAAUUAGAAGGAUCUCACAUGAGGAUCACCCAUGUAAUAGGAUUACCCAUGUAU | – | – | 54 | 43.6
45 | UGUGCGUCAGGAUAUUCUACUUAUUACAUGAGGAUCACCCAUGUGUAUGUACAAGGGUGUGAAGAAGGGACUUGUC | – | – | 935 | 305
46 | UCUUUGCUAUAUACAUGAGGAUCACCCAUGUCCACUGACAGACAGGAUAUCCUUAGAAACUAGCAGGAGAAGGGUCAGUCAUAC | 140 | 74.8 | – | –
47 | GGGCCCGGAGGAUAUACAUGAGGAUCACCCAUGUACCCGGGUUUUAUUGGGCCCGGGUGUAGAAGGCCGGGCCC | – | – | 13.1 | 14.8
48 | AUAUGACAUGAGGAUCACCCAUGUAUUCGAGCAUGAGGAUAUAUGACUCGUCAUCGGCGGAUAGAAGGCAUGGUUG | 88.5 | 143 | – | –
